# Data as given in ChEMBL document CHEMBL1145135, “Structure-activity relationships of the p38alpha MAP kinase inhibitor 1-(5-tert-butyl-2-p-tolyl-2H-pyrazol-3-yl)-3-[4-(2-morpholin-4-yl-ethoxy)naph- thalen-1-yl]urea (BIRB 796)” (J Med Chem, 2003).
# Activity calls are given as the source filed them. No cut-off for these calls is given here.
# Tests used:
# [1] = target: Mitogen-activated protein kinase 14 (Mus musculus) (UniProt P47811)
# [2] = target: Mitogen-activated protein kinase 14 (Mus musculus, UniProt P47811); assay: Kd value and murine Mitogen-activated protein kinase p38 alpha complex was calculated
# Sequence of Mitogen-activated protein kinase 14 (P47811 whole entry): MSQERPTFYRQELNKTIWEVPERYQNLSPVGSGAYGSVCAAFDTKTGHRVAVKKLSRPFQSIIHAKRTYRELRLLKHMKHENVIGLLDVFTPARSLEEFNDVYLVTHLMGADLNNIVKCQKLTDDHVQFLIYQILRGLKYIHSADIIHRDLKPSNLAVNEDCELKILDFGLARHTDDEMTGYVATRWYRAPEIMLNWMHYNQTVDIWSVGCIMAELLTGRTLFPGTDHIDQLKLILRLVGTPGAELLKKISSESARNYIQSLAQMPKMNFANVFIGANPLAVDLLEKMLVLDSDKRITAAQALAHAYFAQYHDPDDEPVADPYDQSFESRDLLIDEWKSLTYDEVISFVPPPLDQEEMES
# [3] = target: Tumor necrosis factor (Mus musculus) (UniProt P06804); assay: Tested for inhibition of Tumor necrosis factor, alpha in LPS-stimulated mice at a dose of 10 mg/kg; Not statistically significant.; conditions: at 10 mg/kg
# Sequence of Tumor necrosis factor (Mus musculus) (P06804 whole entry, looked up): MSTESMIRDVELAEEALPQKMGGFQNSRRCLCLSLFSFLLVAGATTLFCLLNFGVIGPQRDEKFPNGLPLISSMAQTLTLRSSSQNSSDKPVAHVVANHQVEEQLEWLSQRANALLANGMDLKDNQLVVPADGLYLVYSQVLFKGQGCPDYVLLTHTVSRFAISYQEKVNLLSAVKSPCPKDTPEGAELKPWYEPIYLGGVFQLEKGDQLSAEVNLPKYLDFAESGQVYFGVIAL
# [4] = target: T1, Tumor necrosis factor (Homo sapiens, UniProt P01375); assay: Tested for inhibition of Tumor necrosis factor, alpha in human whole blood; type: functional, tissue-based
# T1 sequence (P01375 whole entry): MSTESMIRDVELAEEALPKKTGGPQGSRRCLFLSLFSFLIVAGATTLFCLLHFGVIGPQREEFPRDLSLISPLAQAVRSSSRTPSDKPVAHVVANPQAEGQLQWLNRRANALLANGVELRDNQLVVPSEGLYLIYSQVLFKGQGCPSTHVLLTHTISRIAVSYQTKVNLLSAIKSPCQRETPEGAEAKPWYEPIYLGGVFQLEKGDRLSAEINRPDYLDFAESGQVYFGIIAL
# Procedure, shortened: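 Freshly drawn heparinized human whole blood mixed with compound serially diluted in human type AB serum, held 30 min at 37 °C, then stimulated ex vivo with E. coli LPS 0111:B4 (50 ng/mL final). Incubation 5 h at 37 °C. Plasma TNF-α quantified by ELISA, DELFIA or electrochemiluminescence against an on-plate standard curve. Duplicate 11-point curves fitted to a 4-parameter logistic. EC50 is the geometric mean over at least three donors.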
# [5] = Tested for plasma level after 90 min of 30 mg/kg dose administered in mice; type: ADME, organism-based; design: dose 30 mg/kg; conditions: mouse, read-out: Activity
# Procedure, shortened: (§1)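 Plasma compound concentration (ng/mL) measured 90 min after oral dosing in LPS-stimulated mice at 10 or 30 mg/kg.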
# [6] = target: T1, Tumor necrosis factor; assay: Tested for inhibition of Tumor necrosis factor, alpha in THP cells; type: functional, cell-based
# Procedure, shortened: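 THP-1 cells preincubated with or without compound 30 min at 37 °C, 5% CO2, then stimulated with LPS (1 μg/mL final) for a further 18–24 h. Human TNF-α in supernatant measured by ELISA.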
# [7] = Tested for plasma level after 90 min of 10 mg/kg dose administered in mice; type: ADME, organism-based; design: dose 10 mg/kg; conditions: mouse, read-out: Activity
# Procedure, shortened: as §1
# [8] = target: Tumor necrosis factor (Mus musculus) (UniProt P06804); assay: Tested for inhibition of Tumor necrosis factor, alpha in LPS-stimulated mice at a dose of 30 mg/kg
# [9] = test system: Mus musculus; assay: Tested for plasma level after 90 min of 10 mg/kg dose administered in mice; Not detected.; type: ADME, organism-based; design: dose 10 mg/kg; conditions: in vivo, 1.5 h
# Procedure, shortened: as §1
# [10] = Partition coefficient (logP); type: physicochemical; conditions: octanol/water
# [11] = target: Tumor necrosis factor (Mus musculus) (UniProt P06804); assay: Tested for inhibition of Tumor necrosis factor, alpha in LPS-stimulated mice at a dose of 10 mg/kg; conditions: at 10 mg/kg
# Sequence of Mitogen-activated protein kinase 14 (Mus musculus) (P47811 whole entry): as the sequence (P47811 whole entry) above
Tm [1] [°C],Kd [2] [nM],concentration at 1.5 h [5] [ng/mL],concentration at 1.5 h [7] [ng/mL],Activity [9],logP [10],SMILES,inhibition [3],EC50 [4] [nM],EC50 [6] [nM],inhibition [8] [%],inhibition [11] [%]
56.6,5.9,–,–,–,–,Cc1ccc(-n2nc(C(C)(C)C)cc2NC(=O)Nc2ccc(OCCN3CCSCC3)c3ccccc23)cc1,–,–,–,–,–
59.8,0.52,–,–,–,–,Cc1ccc(-n2nc(C(C)(C)C)cc2NC(=O)Nc2ccc(OCCc3cccnc3)c3ccccc23)cc1,–,–,–,–,–
57.3,3.5,–,–,–,–,COc1ccc(CCOc2ccc(NC(=O)Nc3cc(C(C)(C)C)nn3-c3ccc(C)cc3)c3ccccc23)cc1OC,–,–,–,–,–
58.1,1.9,–,–,–,–,CC1(c2cc(NC(=O)Nc3ccc(OCCN4CCOCC4)c4ccccc34)n(-c3ccccc3)n2)CCCCC1,–,–,–,–,–
55.6,12,–,–,–,–,Cc1ccc(-n2nc(C(C)(C)C)cc2NC(=O)Nc2ccc(OCCN3CCNCC3)c3ccccc23)cc1,–,–,–,–,–
53.4,64,–,–,–,–,CC(C)(C)c1cc(NC(=O)Nc2ccc(OCCN3CCOCC3)c3ccccc23)n(Cc2ccccc2)n1,–,–,–,–,–
62.1,0.096,25000,4200,–,–,Cc1ccc(-n2nc(C(C)(C)C)cc2NC(=O)Nc2ccc(OCCN3C[C@H](C)O[C@@H](C)C3)c3ccccc23)cc1,inactive,770,16,50,–
61.4,0.16,–,–,Not Active,–,CC(C)(C)c1cc(NC(=O)Nc2ccc(OCCN3CCOCC3)c3ccccc23)n(-c2ccc(N)cc2)n1,inactive,440,9,–,–
63.5,–,75000,30000,–,4.6,Cc1ccc(-n2nc(C(C)(C)C)cc2NC(=O)Nc2ccc(OCCN3CCOCC3)c3ccccc23)cc1 [DORAMAPIMOD],–,780,18,84,63
60.2,0.4,62800,–,–,–,Cc1ccc(-n2nc(C(C)(C)C)cc2NC(=O)Nc2ccc(OCCN3CC[S+]([O-])CC3)c3ccccc23)cc1,–,1300,50,84,–
62.4,0.074,7000,–,–,–,Cc1ccc(-n2nc(C(C)(C)C)cc2NC(=O)Nc2ccc(OCCn3ccnc3)c3ccccc23)cc1,–,1100,36,81,–
54.8,23,–,–,–,–,CC(C)(C)c1cc(NC(=O)Nc2ccc(OCCN3CCOCC3)c3ccccc23)n(C2CCCCC2)n1,–,–,–,–,–
61,0.23,38000,5400,–,–,CC(C)(C)c1cc(NC(=O)Nc2ccc(OCCN3CCOCC3)c3ccccc23)n(-c2ccccc2)n1,–,3400,9,81,57
58.4,1.5,–,–,–,–,Cc1ccc(-n2nc(C(C)(C)C)cc2NC(=O)Nc2ccc(OCCN3C[C@@H](C)O[C@@H](C)C3)c3ccccc23)cc1,–,–,–,–,–
62.4,0.1,30000,–,–,–,Cc1ccc(-n2nc(C(C)(C)C)cc2NC(=O)Nc2ccc(OCCc3ccncc3)c3ccccc23)cc1,–,820,20,88,–
54.5,26,–,–,–,–,Cn1nc(C(C)(C)C)cc1NC(=O)Nc1ccc(OCCN2CCOCC2)c2ccccc12,–,–,–,–,–
60.9,0.23,–,1400,–,–,CC(C)(C)c1cc(NC(=O)Nc2ccc(OCCN3CCOCC3)c3ccccc23)n(-c2cccc(N)c2)n1,inactive,1600,11,–,–
61.3,0.18,54000,13000,–,3.6,Cc1ccc(-n2nc(C(C)(C)C)cc2NC(=O)Nc2ccc(OCCN3CCOCC3)c3ccccc23)cn1,–,530,19,87,86
55.5,11,–,–,–,–,CCOc1ccc(NC(=O)Nc2cc(C(C)(C)C)nn2-c2ccc(C)cc2)c2ccccc12,–,–,–,–,–
56.6,3.4,–,–,–,–,CC(C)c1cc(NC(=O)Nc2ccc(OCCN3CCOCC3)c3ccccc23)n(-c2ccccc2)n1,–,–,–,–,–
53.4,64,–,–,–,–,CC(=O)Nc1ccc(-n2nc(C(C)(C)C)cc2NC(=O)Nc2ccc(OCCN3CCOCC3)c3ccccc23)cc1,–,–,–,–,–
59.1,0.87,80000,–,–,–,COc1ccc(-n2nc(C(C)(C)C)cc2NC(=O)Nc2ccc(OCCN3CCOCC3)c3ccccc23)cn1,–,> 10000,42,40,–
53,56,–,–,–,–,Cc1ccc(-n2nc(C(C)(C)CO)cc2NC(=O)Nc2ccc(OCCN3CCOCC3)c3ccccc23)cc1,–,–,–,–,–
55.9,9.9,–,–,–,–,CC(=O)Nc1cccc(-n2nc(C(C)(C)C)cc2NC(=O)Nc2ccc(OCCN3CCOCC3)c3ccccc23)c1,–,–,–,–,–
55.4,14,–,–,–,–,Cc1ccc(-n2nc(C(C)(C)C)cc2NC(=O)Nc2ccc(OCCN3CCCCC3)c3ccccc23)cc1,–,–,–,–,–
49.1,2400,–,–,–,–,O=C(Nc1ccc(OCCN2CCOCC2)c2ccccc12)Nc1ccnn1-c1ccccc1,–,–,–,–,–
